Results from ChEMBL document CHEMBL3616442, “Unconventional Knoevenagel-type indoles: Synthesis and cell-based studies for the identification of pro-apoptotic agents” (Eur J Med Chem, 2015).

Key:
SK-MEL-5 = assay: Growth inhibition of human SK-MEL-5 cells after 48 hrs by sulforhodamine B assay; type: functional; conditions: SK-MEL-5, 48 h
UACC-62 = assay: Growth inhibition of human UACC62 cells after 48 hrs by sulforhodamine B assay; type: functional; conditions: UACC-62, 48 h
SNB-75 = assay: Growth inhibition of human SNB75 cells after 48 hrs by sulforhodamine B assay; type: functional; conditions: SNB-75, 48 h
OVCAR-5 = assay: Growth inhibition of human OVCAR5 cells after 48 hrs by sulforhodamine B assay; type: functional; conditions: OVCAR-5, 48 h
SK-MEL-2 = assay: Growth inhibition of human SK-MEL-2 cells after 48 hrs by sulforhodamine B assay; type: functional; conditions: SK-MEL-2, 48 h
HCT-116 = assay: Growth inhibition of human HCT116 cells after 48 hrs by sulforhodamine B assay; type: functional; conditions: HCT-116, 48 h
In short: (§1)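 NCI 60-cell-line screen. Compounds tested at five 10-fold dilutions from 10^-4 to 10^-8 M. Cells exposed for the last 48 h of a 72 h incubation, growth estimated by sulforhodamine B protein assay. GI50 is the concentration giving 50% growth inhibition. Values beyond the tested range are expressed as greater or lesser than the extreme concentration.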

OVCAR-4 = assay: Growth inhibition of human OVCAR4 cells after 48 hrs by sulforhodamine B assay; type: functional; conditions: OVCAR-4, 48 h; in short: as §1
NCI-H226 = assay: Growth inhibition of human NCI-H226 cells after 48 hrs by sulforhodamine B assay; type: functional; conditions: NCI-H226, 48 h; in short: as §1
A549 = assay: Growth inhibition of human A549 cells after 48 hrs by sulforhodamine B assay; type: functional; conditions: A549, 48 h; in short: as §1
[1] = Growth inhibition of human BT549 cells after 48 hrs by sulforhodamine B assay; type: functional; conditions: BT-549, 48 h; in short: as §1
[2] = Growth inhibition of human HCC2998 cells after 48 hrs by sulforhodamine B assay; type: functional; conditions: HCC 2998, 48 h; in short: as §1
[3] = Growth inhibition of human NCI-ADR-RES cells after 48 hrs by sulforhodamine B assay; type: functional; in short: as §1
ACHN = assay: Growth inhibition of human ACHN cells after 48 hrs by sulforhodamine B assay; type: functional; in short: as §1
HT-29 = assay: Growth inhibition of human HT-29 cells after 48 hrs by sulforhodamine B assay; type: functional; conditions: HT-29, 48 h; in short: as §1
TK-10 = assay: Growth inhibition of human TK10 cells after 48 hrs by sulforhodamine B assay; type: functional; conditions: TK-10, 48 h
Malme-3M = assay: Growth inhibition of human MALME-3M cells after 48 hrs by sulforhodamine B assay; type: functional; in short: as §1
KM12 = assay: Growth inhibition of human KM12 cells after 48 hrs by sulforhodamine B assay; type: functional; conditions: KM12, 48 h; in short: as §1
SW-620 = assay: Growth inhibition of human SW620 cells after 48 hrs by sulforhodamine B assay; type: functional; conditions: SW-620, 48 h
[4] = Growth inhibition of human LOXIMVI cells after 48 hrs by sulforhodamine B assay; type: functional; conditions: LOX IMVI; in short: as §1
U-251 = assay: Growth inhibition of human U251 cells after 48 hrs by sulforhodamine B assay; type: functional; conditions: U-251, 48 h
SNB-19 = assay: Growth inhibition of human SNB19 cells after 48 hrs by sulforhodamine B assay; type: functional; conditions: SNB-19, 48 h
MDA-MB-468 = assay: Growth inhibition of human MDA-MB-468 cells after 48 hrs by sulforhodamine B assay; type: functional; conditions: MDA-MB-468, 48 h; in short: as §1
SK-MEL-28 = assay: Growth inhibition of human SK-MEL-28 cells after 48 hrs by sulforhodamine B assay; type: functional; conditions: SK-MEL-28, 48 h
K562 = assay: Growth inhibition of human K562 cells after 48 hrs by sulforhodamine B assay; type: functional; conditions: K562, 48 h; in short: as §1
NCI-H23 = assay: Growth inhibition of human NCI-H23 cells after 48 hrs by sulforhodamine B assay; type: functional; conditions: NCI-H23, 48 h; in short: as §1
HL-60(TB) = assay: Growth inhibition of human HL-60(TB) cells after 48 hrs by sulforhodamine B assay; type: functional; conditions: HL-60, 48 h
In short: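 NCI 60-cell-line screen, HL-60(TB) included. Compound given at five 10-fold dilutions from 10^-4 to 10^-8 M. Cells exposed for the last 48 h of a 72 h incubation. Growth or viability estimated by sulforhodamine B protein assay. GI50 is the concentration giving 50% growth inhibition. Values outside the tested range are reported as greater or less than the highest or lowest concentration.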

DU-145 = assay: Growth inhibition of human DU145 cells after 48 hrs by sulforhodamine B assay; type: functional; conditions: DU-145, 48 h; in short: as §1
MCF7 = assay: Growth inhibition of human MCF7 cells after 48 hrs by sulforhodamine B assay; type: functional; conditions: MCF7, 48 h; in short: as §1
NCI-H460 = assay: Growth inhibition of human NCI-H460 cells after 48 hrs by sulforhodamine B assay; type: functional; conditions: NCI-H460, 48 h; in short: as §1
[5] = Growth inhibition of human Hs 578T cells after 48 hrs by sulforhodamine B assay; type: functional; in short: as §1
OVCAR-8 = assay: Growth inhibition of human OVCAR8 cells after 48 hrs by sulforhodamine B assay; type: functional; conditions: OVCAR-8, 48 h
OVCAR-3 = assay: Growth inhibition of human OVCAR3 cells after 48 hrs by sulforhodamine B assay; type: functional; conditions: OVCAR-3, 48 h; in short: as §1
A498 = assay: Growth inhibition of human A498 cells after 48 hrs by sulforhodamine B assay; type: functional; conditions: A498, 48 h; in short: as §1
HCT-15 = assay: Growth inhibition of human HCT15 cells after 48 hrs by sulforhodamine B assay; type: functional; conditions: HCT-15, 48 h; in short: as §1
[6] = Growth inhibition of human RXF393 cells after 48 hrs by sulforhodamine B assay; type: functional; conditions: RXF 393, 48 h
NCI-H322M = assay: Growth inhibition of human NCI-H322M cells after 48 hrs by sulforhodamine B assay; type: functional; in short: as §1
UACC-257 = assay: Growth inhibition of human UACC257 cells after 48 hrs by sulforhodamine B assay; type: functional; conditions: UACC-257, 48 h
[7] = Growth inhibition of human HOP92 cells after 48 hrs by sulforhodamine B assay; type: functional; conditions: HOP-92, 48 h; in short: as §1
[8] = Growth inhibition of human SF539 cells after 48 hrs by sulforhodamine B assay; type: functional; conditions: SF-539, 48 h
MT4 = assay: Antiproliferative activity against human MT4 cells after 96 hrs by MTT assay; type: functional, cell-based; conditions: MT4, 96 h
In short: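 Exponentially growing MT-4 cells (CD4+ human T-cells carrying integrated HTLV-1 genome), seeded at 1×10^5 cells/mL in RPMI-1640 with 10% FCS and antibiotics. Serial dilutions of compound (DMSO stock 100 mM, diluted in medium), 37 °C, 5% CO₂, 96 h. Viability read by MTT. 50% inhibition versus untreated controls by linear regression. Mean ± SD of three independent determinations.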

UO-31 = assay: Growth inhibition of human UO31 cells after 48 hrs by sulforhodamine B assay; type: functional; conditions: UO-31, 48 h
[9] = Growth inhibition of human EKVX cells after 48 hrs by sulforhodamine B assay; type: functional; in short: as §1
[10] = Growth inhibition of human MOLT4 cells after 48 hrs by sulforhodamine B assay; type: functional; conditions: MOLT-4, 48 h; in short: as §1

SMILES: CC(=O)/C(=C\c1c(-c2ccccc2)[nH]c2ccccc12)S(=O)(=O)c1ccccc1
- GI50 (SK-MEL-5): 832 nM
- GI50 (UACC-62): 1000 nM
- GI50 (SNB-75): 1700 nM
- GI50 (OVCAR-5): 2000 nM
- GI50 (SK-MEL-2): 1400 nM
- GI50 (HCT-116): 754 nM
- GI50 (OVCAR-4): 3700 nM
- GI50 (NCI-H226): 1900 nM
- GI50 (A549): 7200 nM
- GI50 [1]: 1900 nM
- GI50 [2]: 1400 nM
- GI50 [3]: 520 nM
- GI50 (ACHN): 1800 nM
- GI50 (HT-29): 589 nM
- GI50 (TK-10): 3800 nM
- GI50 (Malme-3M): 2100 nM
- GI50 (KM12): 1000 nM
- GI50 (SW-620): 778 nM
- GI50 [4]: 1400 nM
- GI50 (U-251): 1200 nM
- GI50 (SNB-19): 6100 nM
- GI50 (MDA-MB-468): 1700 nM
- GI50 (SK-MEL-28): 2000 nM
- GI50 (K562): 442 nM
- GI50 (NCI-H23): 1600 nM
- GI50 (HL-60(TB)): 1700 nM
- GI50 (DU-145): 3000 nM
- GI50 (MCF7): 945 nM
- GI50 (NCI-H460): 1100 nM
- GI50 [5]: 5000 nM
- GI50 (OVCAR-8): 2500 nM
- GI50 (OVCAR-3): 1600 nM
- GI50 (A498): 2000 nM
- GI50 (HCT-15): 836 nM
- GI50 [6]: 1300 nM
- GI50 (NCI-H322M): 6100 nM
- GI50 (UACC-257): 2200 nM
- GI50 [7]: 5900 nM
- GI50 [8]: 1300 nM
- EC50 (MT4): 400 nM
- GI50 (UO-31): 1600 nM
- GI50 [9]: 3300 nM
- GI50 [10]: 1600 nM

SMILES: N#CC(C#N)=Cc1c(-c2ccccc2)[nH]c2ccccc12
- GI50 (SK-MEL-5): 1100 nM
- GI50 (UACC-62): 2600 nM
- GI50 (SNB-75): 2000 nM
- GI50 (OVCAR-5): 19700 nM
- GI50 (SK-MEL-2): 27600 nM
- GI50 (HCT-116): 2300 nM
- GI50 (OVCAR-4): 5200 nM
- GI50 (NCI-H226): 4100 nM
- GI50 (A549): 4600 nM
- GI50 [1]: 9400 nM
- GI50 [2]: 10400 nM
- GI50 [3]: 826 nM
- GI50 (ACHN): 7300 nM
- GI50 (HT-29): 526 nM
- GI50 (TK-10): 5300 nM
- GI50 (Malme-3M): 26000 nM
- GI50 (KM12): 684 nM
- GI50 (SW-620): 539 nM
- GI50 [4]: 3300 nM
- GI50 (U-251): 1200 nM
- GI50 (SNB-19): 5700 nM
- GI50 (MDA-MB-468): 1000 nM
- GI50 (SK-MEL-28): 5100 nM
- GI50 (K562): 478 nM
- GI50 (NCI-H23): 4700 nM
- GI50 (HL-60(TB)): 1800 nM
- GI50 (DU-145): 3300 nM
- GI50 (MCF7): 1100 nM
- GI50 (NCI-H460): 2100 nM
- GI50 [5]: 2300 nM
- GI50 (OVCAR-8): 6000 nM
- GI50 (OVCAR-3): 1800 nM
- GI50 (A498): 3000 nM
- GI50 (HCT-15): 971 nM
- GI50 [6]: 3300 nM
- GI50 (NCI-H322M): 11400 nM
- GI50 (UACC-257): 28100 nM
- GI50 [7]: 7700 nM
- GI50 [8]: 2100 nM
- EC50 (MT4): 400 nM
- GI50 (UO-31): 11100 nM
- GI50 [9]: 5800 nM
- GI50 [10]: 43200 nM
